An excerpt weighted towards active compounds, which were near 2% of everything screened.
HCV core dimer = inhibitors of HCV core protein dimerization, primary screen, biochemical, TR-FRET, high-throughput | TR-FRET GST/Flag-core106 dimerization, 1536-well | inhibition, % at 5 µM | hit rate 0.33% among 300,000;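 active = inhibition above the mean of all tested compounds plus 3 SD, set per screening campaign, cut at about 45% in these data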
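Assay system: tagged HCV core106 pair (GST and Flag); medium: KF-containing HEPES buffer, pH 7.45, DTT, CHAPS, BSA; also added: Eu donor and XL665 acceptor anti-tag antibodies; dosing: 5 µM single dose; timing: compound-protein-antibody incubation 4 h at 22.5 °C; signal: TR-FRET 671 and 617 nm emission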
PABP FP inh = PABP poly(A) RNA binding inhibitors, primary screen, biochemical, fluorescence polarization, uHTS. Polyadenylate-binding protein 1 (Homo sapiens), P11940. inhibition, % at 35 µM. hit rate 1% among 290,000. AID 2014, 2009;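 also: calls also rest on retests at 20 µM and on dose response follow-up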
PABP1 MLLE inh = inhibitors of PABP1 MLLE–PAM2 peptide binding, primary screen, biochemical, fluorescence polarization, FITC-PAM2, GST-MLLE. inhibition, % at 20 µM. hit rate 0.36% among 360,000; in the data active = inhibition above about 35%, passing the limit was not always enough;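 also: plate controls were DMSO wells with GST-MLLE for no effect and wells lacking GST-MLLE protein for full effect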
eIF4H FP inh = human eIF4H binding inhibitors, primary screen, translation initiation inhibitor project, biochemical, uHTS, fluorescence polarization | Eukaryotic translation initiation factor 4H (Homo sapiens), Q15056 | eIF4H fluorescence polarization binding assay | inhibition, % at 35 µM | hit rate 0.94% among 290,000 | AID 2012, 2009;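 also: calls also rest on retests at 20 µM and on dose response follow-up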
NS3 helicase inh = inhibitors of HCV NS3 helicase, primary screen, biochemical, Cy5 molecular beacon fluorescence. Hepatitis C virus NS3 helicase. NS3 helicase DNA unwinding. inhibition, % at 10.9 µM. hit rate 0.56% among 290,000;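 active = inhibition above the mean of all tested compounds plus 3 SD, set per campaign, cut at about 35% in these data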;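 also: 0% = DMSO wells and 100% = thioflavine S control wells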
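assay system = NS3 helicase fragment of HCV | buffer or medium = MOPS pH 6.5, MgCl2, DTT, Tween20, BSA | timing = 60 min unwinding reaction at 25 °C after ATP addition | signal = Cy5 beacon fluorescence read at start and 1 h | read-out basis = % inhibition of unwinding | control set = low DMSO, high thioflavine S at 110 µM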
DNA FID counter-1 = compounds displacing fluorescent DNA intercalator, primary screen, artefact control for HCV NS3 helicase inhibitor project, biochemical, FID fluorescence. DNA fluorescent intercalator displacement. inhibition, % at 7.9 µM. AID 1845, 2009. hit rate 0.17% among 290,000; in the data active = inhibition above about 37%;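 also: 0% = vehicle and 100% = reference compound; higher means more ethidium bromide displaced from hairpin DNA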
NS3 helicase cf = HCV NS3 helicase inhibitors, retest, confirmation, biochemical, Cy5 molecular beacon fluorescence, triplicate. shares compounds with NS3 helicase inh. NS3 helicase DNA unwinding. inhibition, % at 10.9 µM. hit rate 31% among 1,600;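 active = inhibition above the mean of all tested compounds plus 3 SD, cutoff set per campaign, cut at about 36% in these data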
DNA FID counter-2 = compounds displacing fluorescent DNA intercalator, artefact control for HCV NS3 helicase inhibitor project, biochemical, FID fluorescence, triplicate. shares compounds with NS3 helicase inh. inhibition, % at 7.9 µM. DNA fluorescent intercalator displacement. hit rate 4% among 1,600; in the data active = inhibition above about 37%;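 also: 0% = vehicle and 100% = reference compound; higher means more displacement of ethidium bromide from the DNA hairpin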
Active calls of the source: *; ? = inconclusive; / = no result given. Unless noted, no rule for the calls is given here.

SMILES	HCV core dimer	PABP FP inh	PABP1 MLLE inh	eIF4H FP inh	NS3 helicase inh	DNA FID counter-1	NS3 helicase cf	DNA FID counter-2
Cc1ccc(NC(=O)CCS(=O)(=O)c2cccc3nonc23)cc1Cl	-13	1	8	9	42*	6	-11	3
O=C(CCN1C(=O)/C(=C/c2cccs2)SC1=S)Nc1cccc(C(=O)O)c1	-1	2	-85	-2	36*	-1	58*	4
CC1=NN2C(=N)/C(=C\c3cc(C)n(-c4ccccc4)c3C)C(=O)N=C2S1	12	-3	7	-3	7	-1	/	/
COc1ccc(C2=NN(C(=O)CCC(=O)O)C(c3ccc(Br)cc3)C2)cc1 (centres undefined)	8	-6	5	6	38*	-29	6	-23
O=C(Nc1ncc(Br)s1)C(Cc1ccccc1)n1cccc1 (centres undefined)	7	-3	-4	0	44*	-9	-17	13
CNC(=S)NN=C(C)CCCC(C)=NNC(=S)NC	/	/	-16	/	/	/	/	/
O=C(Nc1cc(-c2ccccc2)sc1C(=O)O)c1cccc(F)c1	/	9	-6	-12	39*	14	46*	18
COCCN1C[C@@H](CO)O[C@@H](n2cnc3c(N4CCCC4)ncnc32)C1	/	/	-10	/	/	/	/	/
CC(=O)c1ccc2c(c1)C1C=CCC1C(c1cc3c(cc1Br)OCO3)N2 (centres undefined)	6	/	0	/	/	/	/	/
O=C(O)CCCN1C(=O)/C(=C/C=C/c2ccco2)SC1=S	75*	92*	6	98*	73*	-9	76*	4
Nn1c(Cc2cccc3ccccc23)nnc1SCc1c(Cl)cccc1Cl	6	3	-129	3	61*	-21	-9	-27
CC(C)c1nnc(NC(=O)Cc2cccs2)s1	-2	-12	0	7	-4	5	/	/
O=C(Nc1ccc(S(=O)(=O)Nc2nccs2)cc1)c1ccccc1OC(F)F	/	/	-3	/	/	/	/	/
Cc1cccc(NC(=O)/C=C/c2cccs2)n1	-5	0	4	2	67*	-4	-13	16
CCn1c(=O)c(C(C)=O)nc2ccccc21	-5	-4	-2	-1	-3	-1	/	/
Cc1ccc(-n2nc(C)c3c2OC(N)=C(C#N)C3c2ccoc2)cc1 (centres undefined)	0	46	11	14	45*	-12	-18	18
COCCCNC(=O)c1cccc2c(-c3ccnn3C)coc12	/	/	0	/	/	/	/	/
O=C1N=c2ccccc2=C1c1sc(Nc2ccc(O)cc2)nc1O	/	32	18	?	72*	7	27	4
C[N+]1(CC(=O)OCCCc2ccccc2)CCCC1	4	-10	-147	-1	-12	9	/	/
COC(=O)CSc1[nH]c2ccc(Br)cc2c1[N+](=O)[O-]	0	-6	35	-3	5	-3	/	/
COc1ccc(-c2nn(-c3ccccc3)cc2C2CC(c3cccs3)=NN2C(=O)CCC(=O)O)cc1 (centres undefined)	18	6	1	-8	-1	-10	/	/
O=C(Cc1ccc(F)cc1)Nc1ccc2[nH]ncc2c1	-10	6	-7	2	-2	1	/	/

Screens deposited in PubChem by several laboratories.
